What was measured:
Carbonic anhydrase 9 [1] = biological target: T1, Carbonic anhydrase 9 (Homo sapiens, UniProt Q16790); experiment: Inhibition of transmembrane tumor-associated human carbonic anhydrase 9 preincubated for 15 mins by stopped flow CO2 hydration assay
Method in brief: (§1)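 Stopped-flow CO2 hydration, with phenol red 0.2 mM as indicator at 557 nm. Buffer 20 mM Hepes pH 7.5 with 20 mM NaClO4. Initial rates measured over 10–100 s, with uncatalyzed rate subtracted. Inhibitor stock 0.1 mM in water, diluted with assay buffer. Enzyme and inhibitor preincubated 15 min at room temperature. KI by non-linear least squares, mean of at least three determinations.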

Carbonic anhydrase 12 [2] = biological target: T2, Carbonic anhydrase 12 (Homo sapiens, UniProt O43570); experiment: Inhibition of transmembrane tumor-associated human carbonic anhydrase 12 preincubated for 15 mins by stopped flow CO2 hydration assay; method in brief: as §1
T2 sequence (O43570 whole entry): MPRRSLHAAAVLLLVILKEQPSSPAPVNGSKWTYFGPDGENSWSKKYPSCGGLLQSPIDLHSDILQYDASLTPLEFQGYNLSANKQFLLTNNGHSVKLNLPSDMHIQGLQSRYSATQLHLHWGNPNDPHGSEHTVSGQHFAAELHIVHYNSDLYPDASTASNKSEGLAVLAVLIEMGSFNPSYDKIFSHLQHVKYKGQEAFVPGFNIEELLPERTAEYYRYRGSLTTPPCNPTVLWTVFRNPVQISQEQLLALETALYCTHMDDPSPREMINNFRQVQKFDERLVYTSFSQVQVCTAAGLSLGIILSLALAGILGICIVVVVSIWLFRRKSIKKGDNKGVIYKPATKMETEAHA

Carbonic anhydrase 7 = Carbonic anhydrase 7 (Homo sapiens, UniProt P43166); experiment: Inhibition of human carbonic anhydrase 7 preincubated for 15 mins by stopped flow CO2 hydration assay; method in brief: as §1
Carbonic anhydrase 7, sequence (P43166 whole entry): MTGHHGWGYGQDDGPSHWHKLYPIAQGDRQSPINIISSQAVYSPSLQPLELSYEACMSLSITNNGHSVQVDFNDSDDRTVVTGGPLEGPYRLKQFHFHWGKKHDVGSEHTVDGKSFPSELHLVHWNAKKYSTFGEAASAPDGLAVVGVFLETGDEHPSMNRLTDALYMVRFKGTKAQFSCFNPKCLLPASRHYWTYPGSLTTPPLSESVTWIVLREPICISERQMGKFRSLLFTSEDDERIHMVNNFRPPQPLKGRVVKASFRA

Carbonic anhydrase 15 = biological target: T3, Carbonic anhydrase 15 (Mus musculus, UniProt Q99N23); experiment: Inhibition of mouse carbonic anhydrase 15 preincubated for 15 mins by stopped flow CO2 hydration assay; method in brief: as §1
T3 sequence (Q99N23 whole entry): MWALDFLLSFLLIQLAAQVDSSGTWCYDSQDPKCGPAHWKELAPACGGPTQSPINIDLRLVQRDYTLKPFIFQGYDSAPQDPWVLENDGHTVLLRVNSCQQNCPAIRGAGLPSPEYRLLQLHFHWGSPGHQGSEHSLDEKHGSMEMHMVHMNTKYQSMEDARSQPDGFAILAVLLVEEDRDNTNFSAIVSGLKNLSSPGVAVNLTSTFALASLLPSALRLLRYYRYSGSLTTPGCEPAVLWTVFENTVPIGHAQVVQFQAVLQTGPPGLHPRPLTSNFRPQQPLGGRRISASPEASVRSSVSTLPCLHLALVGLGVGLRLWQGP

Carbonic anhydrase 2 [3] = biological target: T4, Carbonic anhydrase 2 (Homo sapiens, UniProt P00918); experiment: Inhibition of cytosolic human carbonic anhydrase 2 preincubated for 15 mins by stopped flow CO2 hydration assay
Carbonic anhydrase 3 = Carbonic anhydrase 3 (Homo sapiens, UniProt P07451); experiment: Inhibition of human carbonic anhydrase 3 preincubated for 15 mins by stopped flow CO2 hydration assay
Carbonic anhydrase 3, sequence (P07451 whole entry): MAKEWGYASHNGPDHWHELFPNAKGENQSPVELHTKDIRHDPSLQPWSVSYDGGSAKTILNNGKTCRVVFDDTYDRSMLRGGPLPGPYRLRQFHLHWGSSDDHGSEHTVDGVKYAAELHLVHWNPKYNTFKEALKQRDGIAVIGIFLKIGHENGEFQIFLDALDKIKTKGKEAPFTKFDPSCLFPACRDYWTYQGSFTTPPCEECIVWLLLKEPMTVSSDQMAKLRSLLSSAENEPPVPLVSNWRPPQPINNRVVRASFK

Carbonic anhydrase 4 = Carbonic anhydrase 4 (Homo sapiens, UniProt P22748); experiment: Inhibition of human carbonic anhydrase 4 preincubated for 15 mins by stopped flow CO2 hydration assay
Carbonic anhydrase 4, sequence (P22748 whole entry): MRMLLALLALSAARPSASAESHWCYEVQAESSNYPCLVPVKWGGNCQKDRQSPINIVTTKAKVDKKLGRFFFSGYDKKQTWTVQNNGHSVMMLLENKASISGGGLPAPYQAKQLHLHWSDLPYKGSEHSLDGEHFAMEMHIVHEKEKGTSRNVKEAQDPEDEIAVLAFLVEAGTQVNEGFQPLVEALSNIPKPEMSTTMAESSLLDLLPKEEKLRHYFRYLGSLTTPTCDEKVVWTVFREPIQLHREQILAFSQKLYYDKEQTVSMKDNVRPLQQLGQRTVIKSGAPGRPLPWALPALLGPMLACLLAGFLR

[4] = biological target: Carbonic anhydrase 5B, mitochondrial (Homo sapiens, UniProt Q9Y2D0); experiment: Inhibition of human carbonic anhydrase 5b preincubated for 15 mins by stopped flow CO2 hydration assay
Carbonic anhydrase 5B, mitochondrial, sequence (Q9Y2D0 whole entry): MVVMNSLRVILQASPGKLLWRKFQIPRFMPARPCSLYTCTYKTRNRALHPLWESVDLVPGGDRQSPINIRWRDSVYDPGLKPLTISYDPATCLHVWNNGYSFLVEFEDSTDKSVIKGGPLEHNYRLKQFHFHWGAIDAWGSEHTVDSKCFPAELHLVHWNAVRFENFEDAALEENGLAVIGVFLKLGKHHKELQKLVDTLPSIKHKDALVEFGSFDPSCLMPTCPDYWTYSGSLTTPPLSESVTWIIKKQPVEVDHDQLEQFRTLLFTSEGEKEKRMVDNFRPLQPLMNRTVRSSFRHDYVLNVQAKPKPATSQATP

Carbonic anhydrase 6 = Carbonic anhydrase 6 (Homo sapiens, UniProt P23280); experiment: Inhibition of human carbonic anhydrase 6 preincubated for 15 mins by stopped flow CO2 hydration assay
Carbonic anhydrase 6, sequence (P23280 whole entry): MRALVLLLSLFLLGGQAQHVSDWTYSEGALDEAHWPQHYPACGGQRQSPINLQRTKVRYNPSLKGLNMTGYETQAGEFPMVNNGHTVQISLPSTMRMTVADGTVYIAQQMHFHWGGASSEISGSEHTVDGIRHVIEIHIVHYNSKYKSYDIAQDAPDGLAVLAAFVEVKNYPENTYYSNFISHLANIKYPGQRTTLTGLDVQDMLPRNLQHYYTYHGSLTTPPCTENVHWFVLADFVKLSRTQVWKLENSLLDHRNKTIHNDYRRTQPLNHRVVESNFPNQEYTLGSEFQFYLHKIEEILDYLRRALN

Carbonic anhydrase 13 = Carbonic anhydrase 13 (Homo sapiens, UniProt Q8N1Q1); experiment: Inhibition of human carbonic anhydrase 13 preincubated for 15 mins by stopped flow CO2 hydration assay
Carbonic anhydrase 13, sequence (Q8N1Q1 whole entry): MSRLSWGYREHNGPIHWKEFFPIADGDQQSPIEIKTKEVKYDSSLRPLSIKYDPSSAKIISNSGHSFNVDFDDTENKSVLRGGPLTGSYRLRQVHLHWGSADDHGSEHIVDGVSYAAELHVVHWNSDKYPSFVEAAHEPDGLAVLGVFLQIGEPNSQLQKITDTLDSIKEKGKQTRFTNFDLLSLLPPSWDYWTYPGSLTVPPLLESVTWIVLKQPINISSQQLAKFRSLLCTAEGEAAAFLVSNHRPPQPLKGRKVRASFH

Carbonic anhydrase 14 = Carbonic anhydrase 14 (Homo sapiens, UniProt Q9ULX7); experiment: Inhibition of human carbonic anhydrase 14 preincubated for 15 mins by stopped flow CO2 hydration assay
Carbonic anhydrase 14, sequence (Q9ULX7 whole entry): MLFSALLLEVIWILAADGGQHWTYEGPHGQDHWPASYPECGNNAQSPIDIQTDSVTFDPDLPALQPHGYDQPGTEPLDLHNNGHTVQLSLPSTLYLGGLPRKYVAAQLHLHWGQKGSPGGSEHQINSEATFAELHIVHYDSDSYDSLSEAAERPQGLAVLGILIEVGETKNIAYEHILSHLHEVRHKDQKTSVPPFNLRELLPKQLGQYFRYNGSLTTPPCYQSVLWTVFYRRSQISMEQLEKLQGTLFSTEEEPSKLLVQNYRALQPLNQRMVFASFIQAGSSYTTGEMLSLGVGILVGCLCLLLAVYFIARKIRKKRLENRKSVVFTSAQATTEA

[5] = biological target: Carbonic anhydrase 5A, mitochondrial (Homo sapiens, UniProt P35218); experiment: Inhibition of human carbonic anhydrase 5a preincubated for 15 mins by stopped flow CO2 hydration assay
Carbonic anhydrase 5A, mitochondrial, sequence (P35218 whole entry): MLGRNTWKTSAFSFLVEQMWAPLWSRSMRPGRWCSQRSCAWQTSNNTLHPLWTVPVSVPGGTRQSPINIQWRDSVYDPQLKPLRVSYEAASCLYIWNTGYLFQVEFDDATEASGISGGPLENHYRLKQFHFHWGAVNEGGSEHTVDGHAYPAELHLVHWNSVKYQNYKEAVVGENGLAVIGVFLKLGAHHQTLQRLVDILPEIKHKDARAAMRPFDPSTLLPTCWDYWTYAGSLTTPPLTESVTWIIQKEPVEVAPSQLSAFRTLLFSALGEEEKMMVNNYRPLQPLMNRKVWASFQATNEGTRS

Carbonic anhydrase 1 [6] = biological target: T5, Carbonic anhydrase 1 (Homo sapiens, UniProt P00915); experiment: Inhibition of cytosolic human carbonic anhydrase 1 preincubated for 15 mins by stopped flow CO2 hydration assay
T5 sequence (P00915 whole entry): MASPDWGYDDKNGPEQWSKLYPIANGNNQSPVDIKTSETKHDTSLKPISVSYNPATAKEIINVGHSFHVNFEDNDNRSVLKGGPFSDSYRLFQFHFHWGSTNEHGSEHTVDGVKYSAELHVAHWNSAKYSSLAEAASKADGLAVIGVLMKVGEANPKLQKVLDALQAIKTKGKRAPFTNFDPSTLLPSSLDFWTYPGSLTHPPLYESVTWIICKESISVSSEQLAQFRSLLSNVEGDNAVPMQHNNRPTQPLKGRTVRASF

Carbonic anhydrase 1 [7] = biological target: T5, Carbonic anhydrase 1; experiment: Inhibition of cytosolic human carbonic anhydrase 1 preincubated for 12 hrs by stopped flow CO2 hydration assay
Method in brief: (§2)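 Stopped-flow CO2 hydration, with phenol red 0.2 mM as indicator read at 557 nm. Buffer 20 mM Hepes pH 7.5 with 20 mM NaClO4 for ionic strength. Initial rates followed for 10–100 s, with uncatalyzed rates subtracted. Inhibitor stock 0.1 mM in water, diluted in assay buffer. Enzyme and inhibitor preincubated 12 h at 4 °C. KI by non-linear least squares, mean of at least three determinations.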

Carbonic anhydrase 2 [8] = biological target: T4, Carbonic anhydrase 2; experiment: Inhibition of cytosolic human carbonic anhydrase 2 preincubated for 12 hrs by stopped flow CO2 hydration assay; method in brief: as §2
Carbonic anhydrase 9 [9] = biological target: T1, Carbonic anhydrase 9; experiment: Inhibition of transmembrane tumor-associated human carbonic anhydrase 9 preincubated for 12 hrs by stopped flow CO2 hydration assay; method in brief: as §2
Carbonic anhydrase 12 [10] = biological target: T2, Carbonic anhydrase 12; experiment: Inhibition of transmembrane tumor-associated human carbonic anhydrase 12 preincubated for 12 hrs by stopped flow CO2 hydration assay; method in brief: as §2

SMILES	Ki (Carbonic anhydrase 9 [1]) [µM]	Ki (Carbonic anhydrase 12 [2]) [µM]	Ki (Carbonic anhydrase 7) [µM]	Ki (Carbonic anhydrase 15) [µM]	Ki (Carbonic anhydrase 2 [3]) [µM]	Ki (Carbonic anhydrase 3) [µM]	Ki (Carbonic anhydrase 4) [µM]	Ki [4] [µM]	Ki (Carbonic anhydrase 6) [µM]	Ki (Carbonic anhydrase 13) [µM]	Ki (Carbonic anhydrase 14) [µM]	Ki [5] [µM]	Ki (Carbonic anhydrase 1 [6]) [µM]	Ki (Carbonic anhydrase 1 [7]) [µM]	Ki (Carbonic anhydrase 2 [8]) [µM]	Ki (Carbonic anhydrase 9 [9]) [µM]	Ki (Carbonic anhydrase 12 [10]) [µM]
Oc1ccc(C=Cc2cc(O)cc(O)c2)cc1 (mixture of isomers)	9.53	8.13	8.98	2.57	1.75	6.75	4.01	3.24	8.63	8.25	1.95	2.86	–	–	–	–	–
O=c1cc(-c2ccccc2)oc2cc(O)ccc12 [7-HYDROXYFLAVONE]	4.92	8.4	–	–	2.24	–	–	–	–	–	–	–	3.37	3.43	2.32	4.85	8.51
O=c1c(O)c(-c2ccccc2)oc2ccccc12 [FLAVONOL]	5.54	6.59	–	–	9.3	–	–	–	–	–	–	–	5.21	5.1	9.2	5.63	6.65

The next compounds have a lower Ki (Carbonic anhydrase 9 [1]) than those just listed; values first:

Ki (Carbonic anhydrase 9 [1]) [µM]	Ki (Carbonic anhydrase 12 [2]) [µM]	Ki (Carbonic anhydrase 7) [µM]	Ki (Carbonic anhydrase 15) [µM]	Ki (Carbonic anhydrase 2 [3]) [µM]	Ki (Carbonic anhydrase 3) [µM]	Ki (Carbonic anhydrase 4) [µM]	Ki [4] [µM]	Ki (Carbonic anhydrase 6) [µM]	Ki (Carbonic anhydrase 13) [µM]	Ki (Carbonic anhydrase 14) [µM]	Ki [5] [µM]	Ki (Carbonic anhydrase 1 [6]) [µM]	Ki (Carbonic anhydrase 1 [7]) [µM]	Ki (Carbonic anhydrase 2 [8]) [µM]	Ki (Carbonic anhydrase 9 [9]) [µM]	Ki (Carbonic anhydrase 12 [10]) [µM]	SMILES
3.4	9.31	7.95	3.75	–	–	–	–	–	–	–	–	–	–	–	–	–	Nc1oc2ccc(Cl)cc2c(=O)c1-c1ccc(Cl)cc1
2.41	6.49	6.75	1.65	–	–	–	–	–	–	–	–	–	–	–	–	–	COc1ccc(-c2c(N)oc3ccc(Cl)cc3c2=O)cc1
2.65	8.96	–	–	4.38	–	–	–	–	–	–	–	5.49	5.42	4.31	2.71	9.07	O=c1cc(-c2ccccc2)oc2cc(O)cc(O)c12 [CHRYSIN]
4.13	7.22	–	–	8.71	–	–	–	–	–	–	–	1.89	1.88	8.8	4.22	7.33	O=c1cc(-c2ccccc2)oc2ccccc12 [FLAVONE]

— ChEMBL document CHEMBL2016452, “Flavones and structurally related 4-chromenones inhibit carbonic anhydrases by a different mechanism of action compared to coumarins” (Bioorg Med Chem Lett, 2012)
